Screening results: PubChem BioAssay, several laboratories
tolC growth inh: E. coli tolC mutant growth inhibition; growth inhibition, % at 10 µM (by protocol); E. coli BW25113 tolC mutant growth, OD615; 65,000 tested, 2.2% active;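 active = growth inhibition at or above a cutoff equal to the mean over every tested compound plus 3 SD, cut at about 60% in these data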;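 also: growth measured after 20 h incubation at 37 °C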
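Test system: E. coli BW25113 ΔtolC::kan bacteria; incubation: 37 °C, 20 h exposure; medium: LB broth supplemented with 50 µg/mL kanamycin; read-out basis: percent growth inhibition; signal: A615 absorbance measurement; compound: 10 µM final, single dose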
PostGolgi yeast: growth inhibition of a yeast mutant, post-Golgi transport screen; post-Golgi transport phenotypic cell assay; inhibition, % at 10 µM; 98,000 tested, 0.9% active;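 also: yeast cells grown in 1536-well plates; yeast grown about 18 h at 30C before absorbance read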
Pyk2 oligo antag: antagonists of human Pyk2 oligomerization; Q14289; 99,000 tested, 0.83% active; z-score (the deposit names both 25 µM and 10 µM); AID 1347419; Q293 cells, Pyk2 FERM NanoBiT luminescence; active compounds read low;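 active = Z-score of -3 or lower, scaled per plate to the spread of control and sample wells; inactive = z-score above -3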;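 also: negative z-score means lost luminescence so less FERM oligomerization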
FAK inh: blocks human focal adhesion kinase activity | biochemical FAK kinase activity assay | 97,000 tested, 0.84% active | Q05397 | AID 727 | inhibition, %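 (tested at 7 µM)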; in the data active = inhibition above about 19%
Target sequence (Q05397 whole entry, looked up): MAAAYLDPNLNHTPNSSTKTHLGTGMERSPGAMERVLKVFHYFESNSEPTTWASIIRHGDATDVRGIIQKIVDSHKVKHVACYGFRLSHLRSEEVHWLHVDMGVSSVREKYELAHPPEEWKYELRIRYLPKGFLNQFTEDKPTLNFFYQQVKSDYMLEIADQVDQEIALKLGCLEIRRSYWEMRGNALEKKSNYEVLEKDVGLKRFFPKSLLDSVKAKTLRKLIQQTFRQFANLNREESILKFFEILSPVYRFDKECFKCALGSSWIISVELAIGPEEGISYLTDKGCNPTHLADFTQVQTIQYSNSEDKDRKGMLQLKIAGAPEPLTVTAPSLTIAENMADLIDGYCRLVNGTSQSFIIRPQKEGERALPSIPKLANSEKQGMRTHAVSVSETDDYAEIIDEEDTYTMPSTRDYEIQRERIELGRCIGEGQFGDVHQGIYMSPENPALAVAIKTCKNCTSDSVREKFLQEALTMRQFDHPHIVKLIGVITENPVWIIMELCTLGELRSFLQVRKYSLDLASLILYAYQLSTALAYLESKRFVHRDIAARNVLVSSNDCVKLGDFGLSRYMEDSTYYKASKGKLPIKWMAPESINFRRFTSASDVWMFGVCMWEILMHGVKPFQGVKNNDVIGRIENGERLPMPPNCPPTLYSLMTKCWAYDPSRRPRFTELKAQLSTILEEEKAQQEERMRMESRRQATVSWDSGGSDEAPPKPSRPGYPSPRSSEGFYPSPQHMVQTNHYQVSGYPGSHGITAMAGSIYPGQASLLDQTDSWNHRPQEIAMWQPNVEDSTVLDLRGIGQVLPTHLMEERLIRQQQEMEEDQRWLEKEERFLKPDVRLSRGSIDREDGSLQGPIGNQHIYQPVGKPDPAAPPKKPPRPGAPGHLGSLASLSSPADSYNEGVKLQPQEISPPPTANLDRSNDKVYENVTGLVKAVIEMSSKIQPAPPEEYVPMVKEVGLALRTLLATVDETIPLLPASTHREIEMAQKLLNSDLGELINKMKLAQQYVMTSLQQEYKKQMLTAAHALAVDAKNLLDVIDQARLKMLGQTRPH
Calb biofilm kill: kills Candida albicans biofilms. C. albicans biofilm + clotrimazole, Alamar Blue. inhibition, % at 6 µM. 85,000 tested, 0.14% active;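 active = inhibition above 20%; inactive = inhibition below 20%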;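 also: preformed 24 hr biofilms exposed to compound for 48 hr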
PostGolgi ctrl: yeast control strain growth, post-Golgi counter-screen | efflux-deficient yeast background strain, growth absorbance A615, 16 h | inhibition, % at 10 µM | 98,000 tested, 5% active | AID 738
Each line names hits and unclear results; the compound was inactive in the other large screens. Sampled rows, rich in hits. Any-hit rate of the full collection: about 6.9%. Rule as the data show it, unless noted: active = inhibition above about 30%; inactive = the rest.

CCOC(=O)N1CCN(C(=O)c2sc3nc(-c4ccc(F)cc4)cn3c2C)CC1	none
CCN(CC)C(=O)c1sc2nc(-c3cccs3)cc(-c3ccc(Cl)cc3)c2c1N	none (no result: tolC growth inh)
COc1ccc(/C(N)=N/OC(=O)Cc2ccc(OC)c(OC)c2)cc1	none (no result: tolC growth inh, Calb biofilm kill)
CCCS(=O)(=O)N1CCCC(C(=O)NCCCN(CC)c2cccc(C)c2)C1 (stereo unspecified)	PostGolgi ctrl 31
COc1ccc2[nH]cc(C(=O)CNc3nc(C)cs3)c2c1	none (no result: tolC growth inh, Calb biofilm kill)
COc1ccc(C2/C(=C(\O)c3ccc4c(c3)OCCO4)C(=O)C(=O)N2CCCN(C)C)c(OC)c1 (stereo unspecified)	none (no result: PostGolgi yeast, FAK inh, PostGolgi ctrl)
CC(C)n1c(SCC(=O)N2c3ccccc3Sc3ccccc32)nc2c1c(=O)n(C)c(=O)n2C	PostGolgi ctrl 39
O=C1CC(SC(=NCc2ccc3c(c2)OCO3)Nc2ccccc2)C(=O)N1c1ccccc1 (stereo unspecified)	PostGolgi ctrl 41 (no result: tolC growth inh)
COc1cccc2sc(N3CCN(c4nc5ccccc5s4)CC3)nc12	none
COc1ccc(-c2cc(C(=O)N3CC4(C)CC3CC(C)(C)C4)no2)cc1OC (stereo unspecified)	tolC growth inh 71
Brc1ccc(C2=CC(c3cccs3)n3ncnc3N2)cc1 (stereo unspecified)	Pyk2 oligo antag -3.5 (no result: tolC growth inh)
COC(=O)c1ccccc1NC(=O)CSc1nc(NC(=O)c2ccccc2)c2c(C)c(C)oc2n1	none
CCCCN(CC)c1nc(N)c2c(N)nc(OCC)cc2c1C#N	PostGolgi ctrl 76 (no result: tolC growth inh)
Clc1cccc(NC2=NCCC2)c1	none (no result: tolC growth inh, Calb biofilm kill)
COc1cnc(SCc2c(Cl)cccc2Cl)nc1Cl	PostGolgi ctrl 34 (no result: tolC growth inh, Calb biofilm kill)
Clc1cccc(-c2cc3nc4c(c(N5CCNCC5)n3n2)CCCC4)c1	none (no result: tolC growth inh, PostGolgi yeast, Pyk2 oligo antag, PostGolgi ctrl)
COc1cc(S(=O)(=O)N2CCOCC2)ccc1NC(=O)c1cc2c(s1)CCC2	none (no result: FAK inh)
CCN(CC)c1nc(OC)nc(-n2nnc(C(C)=O)c2C)n1	none (no result: tolC growth inh)
CCN1CCN(C(=O)Nc2cccc(C(F)(F)F)c2)CC1	PostGolgi ctrl 31
O=C(CN1CCN(S(=O)(=O)c2ccc(F)cc2)CC1)Nc1ccc2c(c1)OCCO2	none
O=C(Nc1nccs1)c1cc2sccc2n1Cc1ccc(F)cc1	none (no result: Calb biofilm kill)
COc1ccc(/C(O)=C2/C(=O)C(=O)N(CC3CCCO3)C2c2cccc(O)c2)cc1 (stereo unspecified)	none (no result: tolC growth inh)
Fc1cccc2sc(Nc3nnc(-c4ccccc4)o3)nc12	none
CCc1ccc(OCCNC(=O)c2ccccc2SCc2ccc(F)cc2)cc1	none (no result: tolC growth inh, Calb biofilm kill)
COc1cc(C(=O)Nc2nc3ccc4nc(C)sc4c3s2)cc(OC)c1OC	none (no result: tolC growth inh)
CCC(C)[C@H](NC(=O)NCc1cccc(OC)c1)C(=O)O (stereo partly specified)	none
O=C(O)c1cc([N+](=O)[O-])ccc1C(=O)Nc1ccccc1	none (no result: tolC growth inh, Calb biofilm kill)
C(=C/c1ccnc2nc(SC/C=C/c3ccccc3)nn12)/c1ccccc1	Pyk2 oligo antag -3 (no result: tolC growth inh, Calb biofilm kill)
CCC(C)NS(=O)(=O)c1ccc(NS(C)(=O)=O)cc1 (stereo unspecified)	PostGolgi yeast 48
COC(=O)c1ccc(/C=N/OCC(=O)NC2CCCC(C)C2C)cc1 (stereo unspecified)	PostGolgi ctrl 40 (no result: tolC growth inh)
CN(C)S(=O)(=O)Oc1cccc(C(=O)Nc2ccc(Cl)c(Cl)c2)c1	PostGolgi ctrl 36 (no result: tolC growth inh, Calb biofilm kill)
COc1ccc(CCNc2nc(-c3ccco3)cc(C(F)(F)F)n2)cc1OC	none
O=C1Nc2ccccc2C12OCCO2	none
O=C(CSc1nnc(-c2ccccn2)n1Cc1ccco1)c1ccc(Cl)cc1	none
O=S(Cc1cc(Oc2ccccc2)nc(-c2ccccc2)n1)c1ccccc1 (stereo unspecified)	PostGolgi ctrl 35 (no result: tolC growth inh, Calb biofilm kill)
CCc1ccc(NC(=O)CC2NCCNC2=O)cc1 (stereo unspecified)	none
Cc1cccc(C(=O)N2CCCCCC2)c1	none (no result: tolC growth inh)
CC(/C=C/c1cccs1)=C\C(=O)O	PostGolgi ctrl 32 (no result: tolC growth inh)
CCc1cc(=O)oc2c(C)c(OCC(=O)N3CCCc4ccccc43)ccc12	Pyk2 oligo antag -4.6, PostGolgi ctrl 33 (no result: tolC growth inh)
Cc1ccc(C)c(N2CCN(CC(=O)Nc3ccc([N+](=O)[O-])cc3C(=O)Nc3ccccc3F)CC2)c1	PostGolgi ctrl 37.6 (no result: tolC growth inh, Calb biofilm kill)
CNS(=O)(=O)c1cccc(C(=O)Nc2cccnc2)c1	PostGolgi ctrl 34.0 (no result: tolC growth inh, Calb biofilm kill)
Cc1c(C(=O)N2CCCCC2)oc2ccc(S(=O)(=O)N3CC(C)CC(C)C3)cc12 (stereo unspecified)	tolC growth inh 91 (no result: Calb biofilm kill)
c1csc(-c2nc3nc4ccccc4nc3n2Cc2ccc3c(c2)OCO3)c1	tolC growth inh 66, PostGolgi ctrl 44
